One assay has as its system HepG2. Put plainly: (§1) Cytotoxicity against human Hep G2 cells after 3 days by MTT method. In kind it is functional, cell-based. The gist of the method:
(§2)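 Freshly trypsinized cells seeded at 5000-10 000 per well; compounds added from DMSO stocks. After 3 days in culture, attached cells incubated with MTT ([…], 1 h), solubilized in DMSO, absorbance read at 550 nm. IC50 = concentration reducing cell growth by 50%. Mean of two to three separate experiments, each in triplicate.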

Another assay relates to Hep 3B2. Put plainly: (§3) Cytotoxicity against human Hep3B cells after 3 days by MTT method. In kind it is functional, cell-based. The gist of the method: as §2
A further assay concerns MCF7. In words: Cytotoxicity against human MCF7 cells after 3 days by MTT method. It counts as functional, cell-based. In outline: as §2
A general note: Formazan colour is commonly taken as a measure of viable cells.

The subject of the next assay is MDA-MB-231. In words: Cytotoxicity against human MDA-MB-231 cells after 3 days by MTT method. It counts as functional, cell-based. The gist of the method:
as §2

The next assay has as its system A549. Put plainly: Cytotoxicity against human A549 cells after 3 days by MTT method. It counts as functional, cell-based. The gist of the method:
as §2

A short description of assay [1]: as §1. The note with it: HepG2, 72 h. In kind it is functional, cell-based. The gist of the method: as §2
Assay [2] in a line: as §3. It counts as functional, cell-based, Hep 3B2. The following applies: 72 h. The gist of the method: as §2

SMILES strings stand for the structures. In brackets after ≈: the same amount, converted by molar mass. Activity calls are given as the source filed them. The rule behind the calls is not given here.

The results in this text go back to ChEMBL document CHEMBL1158096, “Cytotoxic triterpenoids from the leaves of Microtropis fokienensis” (J Nat Prod, 2006).

By IC50 is commonly meant the concentration that inhibits the measured activity by half. Low values mean greater potency in that assay, high ones weaker potency in that assay.

Turning to `CC1(C)CC[C@@]23CC[C@]4(C)[C@@](C=C[C@@H]5[C@@]6(C)CC[C@H](O)C(C)(C)[C@@H]6CC[C@]54C)(OC2)[C@@H]3C1`, the result in the assay with HepG2, in the assay with Hep 3B2, with MCF7, in the assay on MDA-MB-231 and in the assay on A549 was inactive.
On to `Oc1cc(O)c2c(c1)O[C@H](c1ccc(O)c(O)c1)[C@H](O)C2`, for which the result with HepG2, in the assay on Hep 3B2, with MCF7, in the assay with MDA-MB-231 and in the assay with A549 was inactive.
`CO[C@@H]1C=C2[C@@H]3[C@@H](C)[C@H](C)CC[C@]3(CO)CC[C@@]2(C)[C@]2(C)CC[C@H]3C(C)(C)[C@@H](O)CC[C@]3(C)[C@@H]12` came in with an IC50 in assay [1] of 4.6 µg/mL (≈ 9.73 µM). Also, the result with Hep 3B2, in the assay with MCF7, with MDA-MB-231 and in the assay with A549 was inactive.
On to `CO[C@@H]1C=C2[C@@H]3[C@@H](C)[C@H](C)CC[C@]3(C)CC[C@@]2(C)[C@]2(C)CC[C@H]3C(C)(C)[C@@H](O)CC[C@]3(C)[C@@H]12`, for which the result in the assay with HepG2, in the assay on Hep 3B2, in the assay with MCF7, in the assay with MDA-MB-231 and in the assay with A549 was inactive.
Take `C[C@H]1[C@H](C)CC[C@]23CO[C@@]4(C=C[C@@H]5[C@@]6(C)CC[C@H](O)C(C)(C)[C@@H]6CC[C@@]5(C)[C@]4(C)C[C@@H]2O)[C@H]13`: the outcome in the assay with HepG2, in the assay on Hep 3B2, with MCF7, in the assay with MDA-MB-231 and in the assay with A549 was inactive.
On to `CC1(C)C(=O)CC[C@]2(C)[C@H]3C=C[C@]45OC[C@@]6(CC[C@](C)(CO)C[C@H]64)CC[C@@]5(C)[C@]3(C)CC[C@@H]12`, for which the result in the assay with HepG2, with Hep 3B2, in the assay on MCF7, in the assay on MDA-MB-231 and in the assay with A549 was inactive.
For the compound `O=c1c(O)c(-c2ccc(O)cc2)oc2cc(O)cc(O)c12`, the result in the assay on HepG2, in the assay with Hep 3B2, in the assay with MCF7, with MDA-MB-231 and with A549 was inactive.
`C=C(CO)[C@@H]1CC[C@]2(C)CC[C@]3(C)[C@H](CC[C@@H]4[C@@]5(C)CC[C@H](O)C(C)(C)[C@@H]5CC[C@]43C)[C@@H]12`: the outcome with HepG2, with Hep 3B2, in the assay with MCF7, in the assay with MDA-MB-231 and in the assay on A549 was inactive.
As to `C[C@H]1[C@H](C)CC[C@@]23CC[C@]4(C)[C@@](C=C[C@@H]5[C@@]6(C)CC[C@H](O)C(C)(C)[C@@H]6CC[C@]54C)(OC2)[C@H]13`, the result in the assay on HepG2, in the assay with Hep 3B2, in the assay on MCF7, with MDA-MB-231 and with A549 was inactive.
For `C[C@H]1[C@H](C)CC[C@]2(CO)CC[C@]3(C)C(=CC[C@@H]4[C@@]5(C)CC[C@H](O)C(C)(C)[C@@H]5CC[C@]43C)[C@H]12`, the outcome with HepG2, in the assay with Hep 3B2, in the assay on MCF7, in the assay on MDA-MB-231 and in the assay on A549 was inactive.
For `C[C@H]1[C@H](C)CC[C@@]23CC[C@]4(C)[C@@](C=C[C@@H]5[C@@]6(C)CC[C@H](O)[C@@](C)(CO)[C@@H]6CC[C@]54C)(OC2)[C@H]13`, the outcome in the assay on HepG2, in the assay with Hep 3B2, with MCF7, in the assay with MDA-MB-231 and with A549 was inactive.
For the compound `C[C@H]1[C@H](C)CC[C@@]23CC[C@@]4(C)[C@]5(C)CC[C@@H]6[C@](C)(CC[C@H](O)[C@@]6(C)CO)[C@H]5CC(=O)[C@]4(OC2)[C@H]13` [MICROFOKIENOXANE C], the results for the IC50 in assay [1] and in assay [2] were 3.8 µg/mL (≈ 8.04 µM) and 4.5 µg/mL (≈ 9.52 µM), respectively. The outcome in the assay on MCF7, in the assay on MDA-MB-231 and with A549 was inactive.
As to `COC(=O)/C=C/c1ccc(O)cc1`, the result in the assay on HepG2, in the assay on Hep 3B2, in the assay on MCF7, in the assay with MDA-MB-231 and with A549 was inactive.
Consider `C=C(CO)[C@@H]1CC[C@]2(CO)CC[C@]3(C)[C@H](CC[C@@H]4[C@@]5(C)CC[C@H](O)C(C)(C)[C@@H]5CC[C@]43C)[C@@H]12`, for which the outcome with HepG2, in the assay on Hep 3B2, in the assay with MCF7, with MDA-MB-231 and with A549 was inactive.
